Results collected from several papers.
Compare with care: the assays were run in different laboratories. In brackets after ≈: the same amount, converted by molar mass.
Organism: Nakaseomyces glabratus

| Structure (SMILES) | test | system | conditions | quantity | result |
| --- | --- | --- | --- | --- | --- |
| CCCCCOc1c(OC)cc(NC(C)CCCNC(=O)C(N)CCCNC(=N)N)c2nc(C(C)(C)C)ccc12 (centres unmarked) | microbial killing | ATCC90030 |  | MFC | 20 µg/mL (≈ 35.9 µM) |
| CCOC(=O)c1nc2ccccc2c(=O)n1Cc1cn(-c2ccc(Cl)cc2)nn1 | microbial growth, broth dilution | ATCC90030 | 24 h | IC50 | 195 µg/mL (≈ 476 µM) |
| C[C@@H]1[C@H](O)[C@@H](C)/C=C/C=C/C=C/C=C/C=C/C=C/C=C/[C@H](O[C@@H]2O[C@H](C)[C@@H](O)[C@H](N)[C@@H]2O)C[C@@H]2O[C@](O)(C[C@@H](O)C[C@@H](O)[C@H](O)CC[C@@H](O)C[C@@H](O)CC(=O)O[C@H]1C)C[C@H](O)[C@H]2C(=O)O | microbial growth | ATCC90030 |  | IC50 | 0.31 µg/mL (≈ 0.335 µM) |
| CCCCCCCCCCCCCN1CCN(CC(O)(Cn2cncn2)c2ccc(F)cc2F)CC1 (centres unmarked) | microbial growth, broth dilution | ATCC2001 | 48 h | MIC | 0.975 µg/mL (≈ 1.93 µM) |
| CCCCCCCCOc1c(OC)cc(NC(C)CCCNC(=O)C2CCCN2)c2nc(C(C)(C)C)ccc12 (centres unmarked) | microbial growth | ATCC90030 |  | IC50 | 11 µg/mL (≈ 20.3 µM) |
| CCOC(=O)c1nc2ccccc2c(=O)n1Cc1cn(-c2cccc(OC)c2)nn1 | microbial growth, broth dilution | ATCC90030 | 24 h | IC50 | 417 µg/mL (≈ 1030 µM) |
| CCCCCOc1c(OC)cc(NC(C)CCCNC(=O)C(N)Cc2ccccc2)c2nc(C(C)(C)C)ccc12 (centres unmarked) | microbial growth | ATCC90030 |  | IC50 | 10.9 µg/mL (≈ 20 µM) |
| OC(Cn1cncn1)(Cn1cncn1)c1ccc(F)cc1F | microbial growth, broth dilution | MY1381 |  | MIC50 | 4 µg/mL (≈ 13.1 µM) |
| CCCCCN1CCN(CC(O)(Cn2cncn2)c2ccc(F)cc2F)CC1 (centres unmarked) | microbial growth, broth dilution | ATCC2001 | 48 h | MIC | > 31.3 µg/mL |
| COc1ccccc1-n1cc(Cn2c(C(=O)O)nc3ccccc3c2=O)nn1 | microbial growth, broth dilution | ATCC90030 | 24 h | IC50 | 29.4 µg/mL (≈ 77.9 µM) |
| COc1cc(C(C)(C)C#Cc2c(C)nc(N)nc2N)cc(OC)c1OC | microbial growth, resazurin |  |  | MIC | 178 µg/mL (≈ 499 µM) |
| CCCCCCCCCCN1CCN(CC(O)(Cn2cncn2)c2ccc(F)cc2F)CC1 (centres unmarked) | microbial growth, broth dilution | ATCC2001 | 48 h | MIC | > 31.3 µg/mL |
| CCCCCCOc1c(OC)cc(NC(C)CCCNC(=O)C(N)Cc2cnc[nH]2)c2nc(C(C)(C)C)ccc12 (centres unmarked) | microbial growth, broth dilution | ATCC90030 |  | MIC | 20 µg/mL (≈ 36.2 µM) |
| Cc1cccc(-n2cc(Cn3c(C(=O)O)nc4ccccc4c3=O)nn2)c1 | microbial growth, broth dilution | ATCC90030 | 24 h | IC50 | 245 µg/mL (≈ 677 µM) |
| CCCCCCOc1c(OC)cc(NC(C)CCCN)c2nc(C(C)(C)C)cc(C)c12 (centres unmarked) | microbial killing | ATCC90030 |  | MFC | 20 µg/mL (≈ 46.5 µM) |
| O=C(O)c1nc2ccccc2c(=O)n1Cc1cn(-c2cccc([N+](=O)[O-])c2)nn1 | microbial growth, broth dilution | ATCC90030 | 24 h | IC50 | 487 µg/mL (≈ 1240 µM) |
| CN1CCNCC1 | microbial growth, broth dilution | ATCC2001 | 48 h | MIC | > 31.3 µg/mL |
| CCCCCCOc1c(OC)cc(NC(C)CCCN)c2nc(C(C)(C)C)ccc12 (centres unmarked) | microbial growth | ATCC90030 |  | IC50 | 11.5 µg/mL (≈ 27.6 µM) |
| C#CCCCCCCCCC=CCC(O)CC(O)CO (centres unmarked) | microbial growth, broth dilution | ATCC90030 |  | IC50 | > 8 µg/mL |
| CCOC(=O)c1nc2ccccc2c(=O)n1Cc1cn(-c2cccc([N+](=O)[O-])c2)nn1 | microbial growth, broth dilution | ATCC90030 | 24 h | IC50 | 354 µg/mL (≈ 842 µM) |
| CCCCCCCCCCCCN1CCNCC1 | microbial growth, broth dilution | ATCC2001 | 48 h | MIC | 1.95 µg/mL (≈ 7.66 µM) |
| CCOC(=O)c1nc2ccccc2c(=O)n1Cc1cn(-c2ccccc2[N+](=O)[O-])nn1 | microbial growth, broth dilution | ATCC90030 | 24 h | IC50 | 272 µg/mL (≈ 648 µM) |
| CCCCCCCCCCN1CCN(CC(O)(Cn2cncn2)c2ccc(Cl)cc2Cl)CC1 (centres unmarked) | microbial growth, broth dilution | ATCC2001 | 48 h | MIC | 0.975 µg/mL (≈ 1.96 µM) |
| CCCCCCCCOc1c(OC)cc(NC(C)CCCN)c2nc(C(C)(C)C)ccc12 (centres unmarked) | microbial growth | ATCC90030 |  | IC50 | 6.19 µg/mL (≈ 14 µM) |
| CCCCCCCCCN1CCN(CC(O)(Cn2cncn2)c2ccc(F)cc2F)CC1 (centres unmarked) | microbial growth, broth dilution | ATCC2001 | 48 h | MIC | 3.9 µg/mL (≈ 8.67 µM) |
| OC(Cn1cncn1)(Cn1cncn1)c1ccc(F)cc1F | microbial killing | ATCC2001 |  | MFC | > 64 µg/mL |
| CC[C@H](C)C[C@H](C)CCCCCCCCC(=O)N[C@H]1C[C@@H](O)[C@@H](NCCN)NC(=O)[C@@H]2[C@@H](O)CCN2C(=O)[C@H]([C@H](O)CCN)NC(=O)[C@H]([C@H](O)[C@@H](O)c2ccc(O)cc2)NC(=O)[C@@H]2C[C@@H](O)CN2C(=O)[C@H]([C@@H](C)O)NC1=O | microbial growth, broth dilution | ATCC2001 | 48 h | MIC | 0.06 µg/mL (≈ 0.0549 µM) |
| O=C(O)c1nc2ccccc2c(=O)n1Cc1cn(-c2cccc(F)c2)nn1 | microbial growth, broth dilution | ATCC90030 | 24 h | IC50 | 262 µg/mL (≈ 717 µM) |
| C[C@@H]1[C@H](O)[C@@H](C)/C=C/C=C/C=C/C=C/C=C/C=C/C=C/[C@H](O[C@@H]2O[C@H](C)[C@@H](O)[C@H](N)[C@@H]2O)C[C@@H]2O[C@](O)(C[C@@H](O)C[C@@H](O)[C@H](O)CC[C@@H](O)C[C@@H](O)CC(=O)O[C@H]1C)C[C@H](O)[C@H]2C(=O)O | microbial killing | ATCC90030 |  | MFC | 0.63 µg/mL (≈ 0.682 µM) |
